Columns and labels:
[1] = Antiproliferative activity against human CRL2813 cells assessed as inhibition of cell proliferation after 5 days by sulforhodamine B assay; format: functional, cell-based; conditions: CRL2813, 120 h
In short: (§1)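 Adherent cells (CRL-2351 breast, CRL-2813 melanoma) in 96-well plates kept 5 days with compound at 0.54–20 μM. Fixed in cold 10% TCA at 4 °C overnight, stained 1 h at RT with 0.057% SRB in 1% acetic acid, unbound dye removed with 1% acetic acid, bound dye dissolved in 10 mM Tris pH 10, absorbance read at 510 nm. IC50 reported.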

[2] = Antiproliferative activity against human CRL2351 cells assessed as inhibition of cell proliferation after 5 days by sulforhodamine B assay; format: functional, cell-based; conditions: 120 h; in short: as §1
[3] = target: Eukaryotic translation initiation factor 4E (Homo sapiens, UniProt P06730); test: Displacement of N-alpha-fluorescein tagged eIF4G-derived peptide from GST-DN26-eIF4E (unknown origin) by fluorescence polarization assay
[4] = Retention time of the compound by RP-HPLC analysis; format: physicochemical
In short: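 C18 Xbridge column (4.6 mm × 100 mm), 1 mL/min, detection at 254 nm. Mobile phase A 0.1% v/v FA in water, B 0.1% v/v TFA in acetonitrile. Linear gradient usually 0–100% B over 26 min; some runs 50–100% B over 20 min or 30–100% B over 26 min.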

Sequence of Eukaryotic translation initiation factor 4E (P06730 whole entry): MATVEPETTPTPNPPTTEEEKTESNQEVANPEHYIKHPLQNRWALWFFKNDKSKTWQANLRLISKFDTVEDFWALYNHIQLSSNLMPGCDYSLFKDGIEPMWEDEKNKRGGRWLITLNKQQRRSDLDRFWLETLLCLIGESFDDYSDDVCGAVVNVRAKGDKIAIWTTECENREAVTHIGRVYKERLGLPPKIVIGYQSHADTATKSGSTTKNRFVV

Row | SMILES | IC50 [3] | Retention_time [4] | IC50 [1] | IC50 [2]
1 | O=C(O)/C(Cc1ccccc1[N+](=O)[O-])=N\Nc1nc(-c2ccc(Cl)c(Cl)c2)cs1 | – | – | 15.3 µM | 11.6 µM
2 | O=C(O)/C(Cc1ccccc1[N+](=O)[O-])=N/Nc1nc2c(s1)CCc1c-2ccc(Cl)c1Cl | – | 8.69 min | 3.6 µM | 4.4 µM
3 | O=C(O)/C(Cc1ccccc1[N+](=O)[O-])=N\Nc1nc2c(s1)CCc1c-2ccc(Cl)c1Cl | – | 11.39 min | 10.6 µM | 11.2 µM
4 | O=C(O)/C(Cc1ccccc1[N+](=O)[O-])=N/Nc1nc2c(s1)CSc1c-2ccc(Cl)c1Cl | – | 15.66 min | 4.5 µM | 9.1 µM
5 | O=C(O)/C(Cc1ccccc1[N+](=O)[O-])=N/Nc1nc2c(s1)C[S+]([O-])c1c-2ccc(Cl)c1Cl (stereo not drawn) | – | 8.74 min | 11.2 µM | > 20 µM
6 | O=C(O)/C(Cc1ccccc1[N+](=O)[O-])=N\Nc1nc2c(s1)C[S+]([O-])c1c-2ccc(Cl)c1Cl (stereo not drawn) | – | 10.12 min | 11.4 µM | 19.8 µM
7 | O=C(O)/C(Cc1ccccc1[N+](=O)[O-])=N/Nc1nc2c(s1)CS(=O)(=O)c1c-2ccc(Cl)c1Cl | – | 12.41 min | – | –
8 | O=C(O)/C(Cc1ccccc1[N+](=O)[O-])=N\Nc1nc2c(s1)CS(=O)(=O)c1c-2ccc(Cl)c1Cl | – | 13.63 min | – | –
9 | COc1cc2c(cc1OC)-c1nc(N/N=C(\Cc3ccccc3[N+](=O)[O-])C(=O)O)sc1CC2 | – | 10 min | 12.1 µM | > 20 µM
10 | COc1cc2c(cc1OC)-c1nc(N/N=C(/Cc3ccccc3[N+](=O)[O-])C(=O)O)sc1CC2 | – | 11.22 min | > 20 µM | > 20 µM
11 | COc1ccc2c(c1OC)OCc1sc(N/N=C(\Cc3ccccc3[N+](=O)[O-])C(=O)O)nc1-2 | – | 8.78 min | > 20 µM | –
12 | COc1ccc2c(c1OC)OCc1sc(N/N=C(/Cc3ccccc3[N+](=O)[O-])C(=O)O)nc1-2 | – | 10.38 min | – | –

Now from value to compound, other results behind:

Row | IC50 [3] | Retention_time [4] | SMILES | IC50 [1] | IC50 [2]
13 | 21.5 µM | 8.37 min | O=C(O)/C(Cc1ccccc1[N+](=O)[O-])=N/Nc1nc2c(s1)CCc1cc(Cl)c(Cl)cc1-2 | 3.8 µM | 4.1 µM
14 | 34 µM | 10.79 min | O=C(O)/C(Cc1ccccc1[N+](=O)[O-])=N\Nc1nc2c(s1)CCc1cc(Cl)c(Cl)cc1-2 | 12 µM | > 20 µM
15 | – | 11.6 min | O=C(O)/C(Cc1ccccc1[N+](=O)[O-])=N/Nc1nc2c(s1)COc1c-2ccc(Cl)c1Cl | 5.8 µM | 16.6 µM
16 | – | 13.6 min | O=C(O)/C(Cc1ccccc1[N+](=O)[O-])=N\Nc1nc2c(s1)COc1c-2ccc(Cl)c1Cl | 12.3 µM | > 20 µM
17 | – | 12.77 min | O=C(O)/C(Cc1ccccc1[N+](=O)[O-])=N/Nc1nc2c(s1)COc1cc(Cl)c(Cl)cc1-2 | 3.1 µM | 5.2 µM
18 | – | 14.74 min | O=C(O)/C(Cc1ccccc1[N+](=O)[O-])=N\Nc1nc2c(s1)COc1cc(Cl)c(Cl)cc1-2 | 8.7 µM | 15.4 µM
19 | – | 10.33 min | O=C(O)/C(Cc1ccccc1[N+](=O)[O-])=N/Nc1nc2c(s1)CSc1cc(Cl)c(Cl)cc1-2 | 5.1 µM | 17.6 µM
20 | – | 13.33 min | O=C(O)/C(Cc1ccccc1[N+](=O)[O-])=N\Nc1nc2c(s1)CSc1cc(Cl)c(Cl)cc1-2 | 10.5 µM | 17.7 µM
21 | – | 18.23 min | O=C(O)/C(Cc1ccccc1[N+](=O)[O-])=N\Nc1nc2c(s1)CSc1c-2ccc(Cl)c1Cl | 7 µM | 16.7 µM
22 | – | 9.82 min | O=C(O)/C(Cc1ccccc1[N+](=O)[O-])=N/Nc1nc2c(s1)C[S+]([O-])c1cc(Cl)c(Cl)cc1-2 (stereo not drawn) | 7.5 µM | > 20 µM
23 | – | 10.38 min | O=C(O)/C(Cc1ccccc1[N+](=O)[O-])=N\Nc1nc2c(s1)C[S+]([O-])c1cc(Cl)c(Cl)cc1-2 (stereo not drawn) | 4.1 µM | 10.3 µM
24 | – | 11.48 min | O=C(O)/C(Cc1ccccc1[N+](=O)[O-])=N/Nc1nc2c(s1)CS(=O)(=O)c1cc(Cl)c(Cl)cc1-2 | – | –
25 | – | 12.41 min | O=C(O)/C(Cc1ccccc1[N+](=O)[O-])=N\Nc1nc2c(s1)CS(=O)(=O)c1cc(Cl)c(Cl)cc1-2 | – | –
26 | – | 9.07 min | COc1cc2c(cc1OC)-c1nc(N/N=C(\Cc3ccccc3[N+](=O)[O-])C(=O)O)sc1CO2 | > 20 µM | –
27 | – | 10.9 min | COc1cc2c(cc1OC)-c1nc(N/N=C(/Cc3ccccc3[N+](=O)[O-])C(=O)O)sc1CO2 | – | –

From ChEMBL document CHEMBL3286149, “Synthesis of rigidified eIF4E/eIF4G inhibitor-1 (4EGI-1) mimetic and their in vitro characterization as inhibitors of protein-protein interaction” (J Med Chem, 2014)
